Square brackets hold non-standard residues; d marks the D form. Ends that are not written are not given here. pY = N[C@@H](Cc1ccc(OP(=O)(O)O)cc1)C(=O)O
Experiments:
[1] = biological target: GRB2-SH2 domain (Homo sapiens, UniProt P62993); test: MST binding of synthetic peptides to Atto488-labeled GRB2-SH2 domain; conditions: synthetic peptide
[2] = tested on: human MRE11 (residues 1 to 411); test: MST binding of Atto488-labeled GRB2; conditions: bacterially expressed purified proteins
[3] = Sulforhodamine B assay of olaparib-induced cytotoxicity, KO + K109R cells; assay type: cell-based; conditions: human, GRB2-KO HeLa cells reconstituted with K109R mutant GRB2
Method in brief: (§1)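 HeLa cells kept in RPMI 1640 with 10% FBS at 10% CO2. Knockout made by CRISPR-Cas9 gRNA delivered by lentivirus, with puromycin or blasticidin selection; clones checked by Western blot and pooled. Stable reconstitution with wild-type or K109R Strep-tagged GRB2. Cytotoxicity of PARP inhibitor read by sulforhodamine B staining. IC50 taken from the concentration–response data.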

[4] = tested on: GRB2-KO HeLa cells; test: Annexin V/PI staining assay, GRB2-KO cells; assay type: cell-based, human; conditions: FACS, 50 μM olaparib for 72 hours, triplicate
Method in brief: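 HeLa cells (GRB2-knockout and comparison lines) grown in RPMI 1640 with 10% FBS at 10% CO2. Cells treated 72 h with DMSO or 50 μM PARP inhibitor, then trypsinized, washed and resuspended in annexin-binding buffer. Labelled with annexin V–Alexa Fluor 647 plus PI for 15 min at room temperature in the dark. Annexin V- and PI-positive fractions scored by flow cytometry against the DMSO control. Triplicate.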

[5] = Sulforhodamine B assay of olaparib-induced cytotoxicity, GRB2-KO cells; assay type: cell-based, human; conditions: human, GRB2-KO HeLa cells
[6] = tested on: GRB2-KO HeLa cells; test: as above; assay type: cell-based, human; conditions: Sulforhodamine B assay, ratio of IC50 WT vs GRB2-KO
[7] = tested on: control (WT) HeLa cells; test: Annexin V/PI staining assay, control cells; assay type: cell-based, human; conditions: FACS, 50 μM olaparib for 72 hours, triplicate
[8] = Sulforhodamine B assay of olaparib-induced cytotoxicity, KO + GRB2 cells; assay type: cell-based; conditions: human, GRB2-KO HeLa cells reconstituted with WT GRB2
Method in brief: as §1

[9] = tested on: GRB2-KO HeLa cells reconstituted with ^K109RGRB2; test: Annexin V/PI staining assay, KO + K109R cells; assay type: cell-based, human; conditions: FACS, 50 μM olaparib for 72 hours, compared with GRB2-KO
[10] = Sulforhodamine B assay of olaparib-induced cytotoxicity, control cells; assay type: cell-based; conditions: human, control (WT) HeLa cells
Method in brief: as §1

Sequence of GRB2-SH2 domain (P62993 60-152 limits assumed): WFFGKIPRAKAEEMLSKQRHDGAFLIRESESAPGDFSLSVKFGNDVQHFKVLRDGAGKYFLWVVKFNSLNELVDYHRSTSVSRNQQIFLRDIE

## PSGGKKATQASQE(pY) [pY142 H2AX]
[1]
  binding to GRB2-SH2 domain in words: failed to produce a binding isotherm

## PWVN[pY]QDGNLN [WVNpYQDGNLN]
[1]
  binding to GRB2-SH2 domain in words: limited impact

## PSGGKKATQA(pS)QEY [pS139 H2AX]
[1]
  binding to GRB2-SH2 domain in words: failed to produce a binding isotherm

## ^K109RGRB2: GRB2 lysine-109-to-arginine mutant, MRE11 nonbinding, generated by site-directed mutagenesis
[2]
  MRE11 binding in words: no binding

## O=C(c1cc(Cc2n[nH]c(=O)c3ccccc23)ccc1F)N1CCN(C(=O)C2CC2)CC1 [olaparib]
[3]
  IC50: 20 ± 3 µM
[4]
  olaparib-induced apoptosis, share of cells: 60%
[5]
  IC50: 18 ± 2.9 µM
[6]
  sensitivity of GRB2-KO cells relative to WT control cells: seven
[7]
  olaparib-induced apoptosis, share of cells: 20%
[8]
  IC50: 164 ± 47 µM
[9]
  olaparib-induced apoptosis, in words: failed to rescue the phenotype
[10]
  IC50: 124 ± 41 µM
